Values joined by “and” are separate entries in the source; they are usually repeats but may differ in a detail not shown here. Equal values may be shown once.
Test system: HEK-293T
Experiment: Multiplex assay against HEK293T;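 for Population Tubulin-Different-Phenotype (%): share of the cells with healthy nuclei that show this phenotype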
Type: toxicity, cell-based
Conditions: human
How it was run: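 Tubulin, mitochondrial-mass and membrane-permeability phenotypes are per cents of healthy-nucleus cells. Cells were gated by CellPathfinder machine learning into Hoechst high-intensity objects or normal cells, normal cells into healthy, pyknosed or fragmented nuclei, and pyknosed cells into mitotic or apoptotic. Before that, live cells stained at seeding with Hoechst33342, BioTracker Green Microtubule Cytoskeleton Dye, MitoTracker Red and Annexin V Alexa Fluor 680 were imaged on a CQ1 microscope at 37°C and 5% CO2 after compound addition.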

[1] = 12 h, 1 µM, compound concentration 1 uM, replicate 1
[2] = 12 h, 1 µM, compound concentration 1 uM, replicate 2
[3] = 12 h, 10 µM, compound concentration 10 uM, replicate 1
[4] = 12 h, 10 µM, compound concentration 10 uM, replicate 2
[5] = 24 h, 1 µM, compound concentration 1 uM, replicate 1
[6] = 24 h, 1 µM, compound concentration 1 uM, replicate 2
[7] = 24 h, 10 µM, compound concentration 10 uM, replicate 1
[8] = 24 h, 10 µM, compound concentration 10 uM, replicate 2
[9] = 48 h, 1 µM, compound concentration 1 uM, replicate 1
[10] = 48 h, 1 µM, compound concentration 1 uM, replicate 2
[11] = 48 h, 10 µM, compound concentration 10 uM, replicate 1
[12] = 48 h, 10 µM, compound concentration 10 uM, replicate 2

Structure (SMILES): CC(C)Oc1ccccc1C(=O)Nc1ccccc1C(=O)Nc1cccc(S(=O)(=O)C(F)(F)F)c1
- Population Apoptotic (%) [1]: 64%
- Population Fragmented Nuclei (%) [1]: 10%
- Population Healthy Nuclei (%) [1]: 41%
- Population Hoechst High Intensity Objects (%) [1]: 14%
- Population Membrane Permeable-Phenotype (%) [1]: 3%
- Population Mitochondria Different-Phenotype (%) [1]: 90%
- Population Mitotic Cells (%) [1]: 35%
- Population Normal (%) [1]: 85%
- Population Pyknosed Nuclei (%) [1]: 47%
- Population Tubulin-Different-Phenotype (%) [1]: 77%
- Total Cell Count [1]: 237
- Population Apoptotic (%) [2]: 34%
- Population Fragmented Nuclei (%) [2]: 7%
- Population Healthy Nuclei (%) [2]: 37%
- Population Hoechst High Intensity Objects (%) [2]: 6%
- Population Membrane Permeable-Phenotype (%) [2]: 8%
- Population Mitochondria Different-Phenotype (%) [2]: 58%
- Population Mitotic Cells (%) [2]: 65%
- Population Normal (%) [2]: 93%
- Population Pyknosed Nuclei (%) [2]: 55%
- Population Tubulin-Different-Phenotype (%) [2]: 76%
- Total Cell Count [2]: 214
- Population Fragmented Nuclei (%) [3]: 11%
- Population Healthy Nuclei (%) [3]: 31%
- Population Hoechst High Intensity Objects (%) [3]: 13%
- Population Membrane Permeable-Phenotype (%) [3]: 6%
- Population Mitochondria Different-Phenotype (%) [3]: 91%
- Population Mitotic Cells (%) [3]: 34%
- Population Normal (%) [3]: 87%
- Population Pyknosed Nuclei (%) [3]: 57%
- Population Tubulin-Different-Phenotype (%) [3]: 87%
- Total Cell Count [3]: 300
- Population Apoptotic (%) [4]: 66%
- Population Fragmented Nuclei (%) [4]: 7%
- Population Healthy Nuclei (%) [4]: 21%
- Population Hoechst High Intensity Objects (%) [4]: 4%
- Population Membrane Permeable-Phenotype (%) [4]: 9%
- Population Mitochondria Different-Phenotype (%) [4]: 71%
- Population Mitotic Cells (%) [4]: 33%
- Population Normal (%) [4]: 95%
- Population Pyknosed Nuclei (%) [4]: 71%
- Population Tubulin-Different-Phenotype (%) [4]: 83%
- Total Cell Count [4]: 206
- Population Apoptotic (%) [5]: 64%
- Population Fragmented Nuclei (%) [5]: 16%
- Population Healthy Nuclei (%) [5]: 44%
- Population Hoechst High Intensity Objects (%) [5]: 14%
- Population Membrane Permeable-Phenotype (%) [5]: 0%
- Population Mitochondria Different-Phenotype (%) [5]: 90%
- Population Mitotic Cells (%) [5]: 35%
- Population Normal (%) [5]: 85%
- Population Pyknosed Nuclei (%) [5]: 38%
- Population Tubulin-Different-Phenotype (%) [5]: 67%
- Total Cell Count [5]: 263
- Population Apoptotic (%) [6]: 42%
- Population Fragmented Nuclei (%) [6]: 8%
- Population Healthy Nuclei (%) [6]: 50%
- Population Hoechst High Intensity Objects (%) [6]: 3%
- Population Membrane Permeable-Phenotype (%) [6]: 3%
- Population Mitochondria Different-Phenotype (%) [6]: 66%
- Population Mitotic Cells (%) [6]: 58%
- Population Normal (%) [6]: 96%
- Population Pyknosed Nuclei (%) [6]: 41%
- Population Tubulin-Different-Phenotype (%) [6]: 83%
- Total Cell Count [6]: 253
- Population Apoptotic (%) [7]: 61%
- Population Fragmented Nuclei (%) [7]: 18%
- Population Healthy Nuclei (%) [7]: 31%
- Population Hoechst High Intensity Objects (%) [7]: 11%
- Population Membrane Permeable-Phenotype (%) [7]: 4%
- Population Mitochondria Different-Phenotype (%) [7]: 94%
- Population Mitotic Cells (%) [7]: 38%
- Population Normal (%) [7]: 88%
- Population Pyknosed Nuclei (%) [7]: 49%
- Population Tubulin-Different-Phenotype (%) [7]: 77%
- Total Cell Count [7]: 332
- Population Apoptotic (%) [8]: 78%
- Population Fragmented Nuclei (%) [8]: 7%
- Population Healthy Nuclei (%) [8]: 25%
- Population Hoechst High Intensity Objects (%) [8]: 3%
- Population Membrane Permeable-Phenotype (%) [8]: 9%
- Population Mitochondria Different-Phenotype (%) [8]: 84%
- Population Mitotic Cells (%) [8]: 21%
- Population Normal (%) [8]: 96%
- Population Pyknosed Nuclei (%) [8]: 67%
- Population Tubulin-Different-Phenotype (%) [8]: 81%
- Total Cell Count [8]: 217
- Population Apoptotic (%) [9]: 63%
- Population Fragmented Nuclei (%) [9]: 19%
- Population Healthy Nuclei (%) [9]: 43%
- Population Hoechst High Intensity Objects (%) [9]: 16%
- Population Membrane Permeable-Phenotype (%) [9]: 2%
- Population Mitochondria Different-Phenotype (%) [9]: 66%
- Population Mitotic Cells (%) [9]: 36%
- Population Normal (%) [9]: 83%
- Population Pyknosed Nuclei (%) [9]: 36%
- Population Tubulin-Different-Phenotype (%) [9]: 50%
- Total Cell Count [9]: 286
- Population Apoptotic (%) [10]: 25%
- Population Fragmented Nuclei (%) [10]: 6%
- Population Healthy Nuclei (%) [10]: 73%
- Population Hoechst High Intensity Objects (%) [10]: 5%
- Population Membrane Permeable-Phenotype (%) [10]: 3%
- Population Mitochondria Different-Phenotype (%) [10]: 46%
- Population Mitotic Cells (%) [10]: 74%
- Population Normal (%) [10]: 94%
- Population Pyknosed Nuclei (%) [10]: 19%
- Population Tubulin-Different-Phenotype (%) [10]: 74%
- Total Cell Count [10]: 393
- Population Apoptotic (%) [11]: 59%
- Population Fragmented Nuclei (%) [11]: 35%
- Population Healthy Nuclei (%) [11]: 30%
- Population Hoechst High Intensity Objects (%) [11]: 13%
- Population Membrane Permeable-Phenotype (%) [11]: 3%
- Population Mitochondria Different-Phenotype (%) [11]: 89%
- Population Mitotic Cells (%) [11]: 40%
- Population Normal (%) [11]: 86%
- Population Pyknosed Nuclei (%) [11]: 34%
- Population Tubulin-Different-Phenotype (%) [11]: 50%
- Total Cell Count [11]: 401
- Population Apoptotic (%) [12]: 58%
- Population Fragmented Nuclei (%) [12]: 16%
- Population Healthy Nuclei (%) [12]: 26%
- Population Hoechst High Intensity Objects (%) [12]: 5%
- Population Membrane Permeable-Phenotype (%) [12]: 15%
- Population Mitochondria Different-Phenotype (%) [12]: 64%
- Population Mitotic Cells (%) [12]: 41%
- Population Normal (%) [12]: 94%
- Population Pyknosed Nuclei (%) [12]: 56%
- Population Tubulin-Different-Phenotype (%) [12]: 79%
- Total Cell Count [12]: 251

Structure (SMILES): Cc1cc(C)c(-n2ccn3nc(-c4cccnc4)cc23)cc1NC(=O)c1cc(C#N)cc(S(F)(F)(F)(F)F)c1 [BAY-826]
- Population Apoptotic (%) [1]: 30%
- Population Fragmented Nuclei (%) [1]: 14% and 17%
- Population Healthy Nuclei (%) [1]: 56% and 57%
- Population Hoechst High Intensity Objects (%) [1]: 14% and 13%
- Population Membrane Permeable-Phenotype (%) [1]: 36% and 23%
- Population Mitochondria Different-Phenotype (%) [1]: 25% and 17%
- Population Mitotic Cells (%) [1]: 69%
- Population Normal (%) [1]: 85% and 86%
- Population Pyknosed Nuclei (%) [1]: 28% and 24%
- Population Tubulin-Different-Phenotype (%) [1]: 93% and 58%
- Total Cell Count [1]: 624 and 510
- Population Fragmented Nuclei (%) [2]: 4% and 6%
- Population Healthy Nuclei (%) [2]: 75% and 83%
- Population Hoechst High Intensity Objects (%) [2]: 3%
- Population Membrane Permeable-Phenotype (%) [2]: 34% and 17%
- Population Mitochondria Different-Phenotype (%) [2]: 32% and 19%
- Population Mitotic Cells (%) [2]: 79% and 93%
- Population Normal (%) [2]: 96%
- Population Pyknosed Nuclei (%) [2]: 20% and 9%
- Population Tubulin-Different-Phenotype (%) [2]: 98% and 82%
- Total Cell Count [2]: 1184 and 1372
- Population Apoptotic (%) [5]: 35% and 25%
- Population Fragmented Nuclei (%) [5]: 12% and 11%
- Population Healthy Nuclei (%) [5]: 66% and 76%
- Population Hoechst High Intensity Objects (%) [5]: 12% and 7%
- Population Membrane Permeable-Phenotype (%) [5]: 33% and 20%
- Population Mitochondria Different-Phenotype (%) [5]: 28% and 16%
- Population Mitotic Cells (%) [5]: 64% and 75%
- Population Normal (%) [5]: 87% and 92%
- Population Pyknosed Nuclei (%) [5]: 20% and 12%
- Population Tubulin-Different-Phenotype (%) [5]: 95% and 76%
- Total Cell Count [5]: 622 and 545
- Population Apoptotic (%) [6]: 9% and 14%
- Population Healthy Nuclei (%) [6]: 78% and 68%
- Population Hoechst High Intensity Objects (%) [6]: 4%
- Population Membrane Permeable-Phenotype (%) [6]: 22% and 17%
- Population Mitotic Cells (%) [6]: 90% and 85%
- Population Normal (%) [6]: 95%
- Population Tubulin-Different-Phenotype (%) [6]: 87%
- Total Cell Count [6]: 2013 and 1166

Source: ChEMBL document CHEMBL4689842, “EUbOPEN Chemogenomics Library wave 1” (2021)
